The text below walks through data of ChEMBL document CHEMBL1136933 (J Med Chem, 2009).

In data set [1] the target is T1, Muscarinic acetylcholine receptor M2 (Rattus norvegicus) (UniProt P10980).
T1 sequence (whole entry): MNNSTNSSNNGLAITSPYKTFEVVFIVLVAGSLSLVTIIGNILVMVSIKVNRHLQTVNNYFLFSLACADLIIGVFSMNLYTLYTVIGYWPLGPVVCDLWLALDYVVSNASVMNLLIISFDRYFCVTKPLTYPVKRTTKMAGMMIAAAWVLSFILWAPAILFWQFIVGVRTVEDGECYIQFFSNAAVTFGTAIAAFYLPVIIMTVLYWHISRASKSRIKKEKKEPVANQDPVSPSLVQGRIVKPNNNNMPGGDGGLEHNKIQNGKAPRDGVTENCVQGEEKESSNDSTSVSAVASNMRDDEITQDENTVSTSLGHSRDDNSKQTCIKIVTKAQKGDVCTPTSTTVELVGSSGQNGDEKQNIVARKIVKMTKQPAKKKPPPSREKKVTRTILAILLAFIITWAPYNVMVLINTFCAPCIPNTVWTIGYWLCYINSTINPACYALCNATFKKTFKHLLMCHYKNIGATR
Put plainly: Activation of rat muscarinic M2 receptor expressed in CHO cells coexpressing chimeric Gqi5 protein assessed as potentiation of acetylcholine-induced intracellular Ca2+ mobilization up to 30 uM. In kind it is functional, cell-based.

Data set [2] in a line: Selectivity ratio of EC50 for rat muscarinic M1 receptor to EC50 for human muscarinic M5 receptor.
The species entered for data set [3] is Homo sapiens. Put plainly: Selectivity ratio of EC50 for human muscarinic M3 receptor to EC50 for human muscarinic M5 receptor.
Data set [4] in a line: Cmax in Sprague-Dawley rat plasma at 10 mg/kg, ip within 1 hr. Details: dose 10 mg/kg, route intraperitoneal. In kind it is ADME, organism-based. In short, it runs like this: (§1)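 Male Sprague-Dawley rats (225-250 g) dosed ip at 10 mg/kg as a 5 mg/ml micro-suspension in 10% Tween 80 in sterile water. Plasma and brain sampled at 0.5, 1, 3 and 6 h, three animals per time point. Quantified by protein precipitation and LC-MS/MS against an internal standard. Brain values corrected for residual blood. PK parameters derived by noncompartmental analysis.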

Data set [5] relates to Plasma. Kind of data set: Elimination half life in Sprague-Dawley rat plasma at 10 mg/kg, ip. In kind it is ADME, organism-based. Details: dose 10 mg/kg, route intraperitoneal. To be noted: in vivo. In short, it runs like this:
as §1

The nature of data set [6]: Elimination half life in Sprague-Dawley rat brain at 10 mg/kg, ip. In kind it is ADME, organism-based. Details: dose 10 mg/kg, route intraperitoneal. To be noted: read-out: beta t1/2 (converted). In short, it runs like this:
as §1

A short description of data set [7]: AUC (0 to 6 hrs) in Sprague-Dawley rat plasma at 10 mg/kg, ip. Format: ADME, organism-based. Details: time < 6 hr, dose 10 mg/kg, route intraperitoneal. In short, it runs like this:
as §1

The source made the active and inactive calls. The calls are words filed in the database; no cut-off is given here. Bounds are passed on as bounds.

As a reminder, the Cmax is the maximum level reached in the sampled fluid or tissue. The term AUC(0-t) denotes exposure summed from dosing to a finite time, without extrapolation to infinity. A low value points to low exposure. In the case of `COc1ccc(CN2C(=O)C(=O)c3cc(OC(F)(F)F)ccc32)cc1`, the outcome in data set [1] was inactive. Besides, the Ratio EC50 in data set [2] and in data set [3] was greater than 30 in each case. In addition, in data set [4], the Cmax is 0.162 µg/mL. The “beta t1/2” value in data set [5] worked out at 4.7 h. Besides, the half-life in data set [6] is 3.69 h. This molecule registered an area under the curve AUC(0-t) at 6 h in data set [7] of 0.621 µg·h/mL.
